Laboratory results as given in ChEMBL document CHEMBL1914395, “Design, synthesis, and biological evaluation of callophycin A and analogues as potential chemopreventive and anticancer agents” (Bioorg Med Chem, 2011).

Key:
[1] = molecular target: T1, Aromatase (Homo sapiens, UniProt P11511); experiment: Inhibition of aromatase at 50 uM after 10 mins preincubation by plate reader relative to control
T1 sequence (P11511 whole entry): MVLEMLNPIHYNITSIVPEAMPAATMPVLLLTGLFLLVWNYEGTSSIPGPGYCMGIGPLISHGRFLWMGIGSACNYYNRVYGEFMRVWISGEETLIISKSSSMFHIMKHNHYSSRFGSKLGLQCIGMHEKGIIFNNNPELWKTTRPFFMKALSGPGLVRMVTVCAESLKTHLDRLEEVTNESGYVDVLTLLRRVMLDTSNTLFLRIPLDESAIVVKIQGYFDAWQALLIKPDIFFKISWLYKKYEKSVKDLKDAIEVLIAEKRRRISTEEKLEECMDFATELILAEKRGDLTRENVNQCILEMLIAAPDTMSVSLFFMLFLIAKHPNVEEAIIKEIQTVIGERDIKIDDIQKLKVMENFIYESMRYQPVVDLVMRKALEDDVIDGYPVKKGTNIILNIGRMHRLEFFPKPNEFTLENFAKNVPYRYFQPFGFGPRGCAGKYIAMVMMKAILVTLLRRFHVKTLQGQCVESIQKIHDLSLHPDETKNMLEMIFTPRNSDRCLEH
Procedure, shortened: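 CYP19 enzyme. Compound pre-incubated 10 min with an NADPH-regenerating system (NADP+, glucose 6-phosphate, G6PDH, MgCl2, albumin) in 50 mM potassium phosphate pH 7.4. Enzyme and 0.4 μM dibenzylfluorescein substrate then added, 30 min at 37 °C. Quenched with 2 N NaOH and incubated a further 2 h at 37 °C. Fluorescence read at ex 485/em 530 nm. Compound tested at 50 μM.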

[2] = molecular target: T2, Nitric oxide synthase, inducible (Mus musculus) (UniProt P29477); experiment: Inhibition of iNOS-mediated nitric oxide production in LPS-stimulated mouse RAW 264.7 cells at 50 uM pretreated 15 mins before LPS challenge measured after 20 hrs relative to control; format: cell-based
T2 sequence (whole entry): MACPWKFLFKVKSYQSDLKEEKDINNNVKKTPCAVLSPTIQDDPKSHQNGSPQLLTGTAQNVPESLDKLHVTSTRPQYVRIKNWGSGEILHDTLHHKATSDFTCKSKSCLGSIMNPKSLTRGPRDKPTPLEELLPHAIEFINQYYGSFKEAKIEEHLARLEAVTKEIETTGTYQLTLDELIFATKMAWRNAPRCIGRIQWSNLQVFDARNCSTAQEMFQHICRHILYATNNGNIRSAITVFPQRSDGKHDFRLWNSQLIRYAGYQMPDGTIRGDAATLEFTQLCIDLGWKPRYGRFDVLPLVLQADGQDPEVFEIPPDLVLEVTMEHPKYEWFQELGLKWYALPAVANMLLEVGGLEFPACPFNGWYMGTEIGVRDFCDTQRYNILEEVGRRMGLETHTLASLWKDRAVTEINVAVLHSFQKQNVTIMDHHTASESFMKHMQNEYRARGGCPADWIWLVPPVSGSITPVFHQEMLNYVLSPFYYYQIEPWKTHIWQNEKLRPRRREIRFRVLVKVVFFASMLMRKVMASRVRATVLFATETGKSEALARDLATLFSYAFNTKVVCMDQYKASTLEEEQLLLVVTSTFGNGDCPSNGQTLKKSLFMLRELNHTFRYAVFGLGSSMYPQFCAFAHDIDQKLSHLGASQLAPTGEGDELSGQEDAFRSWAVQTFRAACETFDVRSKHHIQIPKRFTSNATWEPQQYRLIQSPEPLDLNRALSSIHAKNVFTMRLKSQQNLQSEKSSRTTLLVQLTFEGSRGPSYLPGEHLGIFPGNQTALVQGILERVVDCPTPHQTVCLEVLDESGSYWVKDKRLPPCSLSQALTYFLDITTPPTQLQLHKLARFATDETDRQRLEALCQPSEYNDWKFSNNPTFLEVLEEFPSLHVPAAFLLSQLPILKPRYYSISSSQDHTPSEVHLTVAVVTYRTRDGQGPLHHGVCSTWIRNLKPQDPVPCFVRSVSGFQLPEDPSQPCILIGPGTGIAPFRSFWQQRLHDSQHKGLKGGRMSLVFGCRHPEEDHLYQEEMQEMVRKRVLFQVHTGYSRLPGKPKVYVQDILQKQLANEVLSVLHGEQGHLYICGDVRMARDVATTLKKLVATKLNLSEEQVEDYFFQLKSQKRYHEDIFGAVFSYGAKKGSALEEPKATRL
Procedure, shortened: (§1)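 RAW 264.7 cells cultured 24 h at 37°C, then given serially diluted compounds for 15 min before LPS (1 μg/mL) for 20 h. Nitrite in the medium measured with Griess reagent at 540 nm against a sodium nitrite standard curve. Cytotoxicity checked by SRB under the same conditions.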

[3] = tested on: HEK293; experiment: Inhibition of TNF-alpha-induced NFkappaB activation in human HEK293 cells assessed as cell survival at 50 uM after 6 hrs by luciferase assay relative to control; format: cell-based
[4] = tested on: HEK293; experiment: Inhibition of TNF-alpha-induced NFkappaB activation in human HEK293 cells at 50 uM after 6 hrs by luciferase assay relative to control; format: cell-based
Procedure, shortened: (§2)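 Cells incubated 6 h with TNFα plus test compound, then luciferase activity measured. Results expressed as percent of TNFα-treated control. Screening concentration 50 μM.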

[5] = molecular target: T2, Nitric oxide synthase, inducible (Mus musculus); experiment: Inhibition of iNOS-mediated nitric oxide production in LPS-stimulated mouse RAW 264.7 cells assessed as cell survival at 50 uM pretreated 15 mins before LPS challenge measured after 20 hrs relative to control; format: cell-based
Procedure, shortened: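 RAW 264.7 cells were incubated at 37°C, 5% CO2 for 24 h. They were then exposed to compound for 15 min before LPS (1 μg/mL) was added for 20 h. Cytotoxicity was measured by SRB staining under the same conditions. Survival is expressed as % relative to vehicle-treated controls at 50 μM.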

[6] = molecular target: NAD(P)H dehydrogenase [quinone] 1 (Mus musculus) (UniProt Q64669); experiment: Induction of quinone reductase 1 activity in mouse Hepa-1c1c7 cells assessed as cell survival at 50 uM by MTT assay relative to control; format: cell-based
NAD(P)H dehydrogenase [quinone] 1 (Mus musculus), sequence (Q64669 whole entry): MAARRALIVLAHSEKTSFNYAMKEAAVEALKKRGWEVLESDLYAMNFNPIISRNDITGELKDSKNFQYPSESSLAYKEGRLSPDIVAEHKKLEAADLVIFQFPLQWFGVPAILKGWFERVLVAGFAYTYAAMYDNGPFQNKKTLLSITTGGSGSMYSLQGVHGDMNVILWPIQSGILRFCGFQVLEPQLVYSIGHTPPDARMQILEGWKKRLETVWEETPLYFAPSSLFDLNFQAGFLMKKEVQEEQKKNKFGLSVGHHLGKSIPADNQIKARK

[7] = tested on: MCF7; experiment: Antiproliferative activity against human MCF7 cells assessed as survival at 50 uM after 72 hrs by SRB assay relative to control; format: functional; conditions: MCF7, 72 h, read-out: Survival
Procedure, shortened: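 MCF7 cells (1 × 10^4 per well) were plated onto compound and kept at 37°C, 5% CO2 for 72 h. Cells were fixed in 10% TCA for 30 min and stained with 0.4% SRB in 1% acetic acid for 30 min. Bound dye was dissolved in 10 mM Tris (pH 10.0) and read at 515 nm. Survival is given as % of DMSO-treated controls, screened at 50 μM.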

[8] = molecular target: NAD(P)H dehydrogenase [quinone] 1 (Mus musculus) (UniProt Q64669); experiment: Induction of quinone reductase 1 activity in mouse Hepa-1c1c7 cells at 50 uM by MTT assay relative to untreated control; format: cell-based
Procedure, shortened: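 Hepa 1c1c7 murine hepatoma cells treated with compound at 50 μM. QR1 measured by NADPH-dependent, menadiol-mediated reduction of MTT to formazan. Protein measured by crystal violet staining of identical plates. Specific activity is nmol formazan per mg protein per min. Induction ratio is treated versus DMSO-treated control.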

[9] = molecular target: T1, Aromatase; experiment: Inhibition of aromatase after 10 mins preincubation by plate reader relative to control
[10] = molecular target: T3, Nitric oxide synthase, inducible (Mus musculus, UniProt P29477); experiment: Inhibition of iNOS-mediated nitric oxide production in LPS-stimulated mouse RAW 264.7 cells pretreated 15 mins before LPS challenge measured after 20 hrs relative to control; format: cell-based; procedure, shortened: as §1
T3 sequence (P29477 whole entry): T2 sequence (whole entry)

[11] = molecular target: NAD(P)H dehydrogenase [quinone] 1 (Mus musculus) (UniProt Q64669); experiment: Induction of quinone reductase 1 in mouse Hepa 1c1c7 cells assessed as concentration of compound required to double enzyme activity by MTT assay; format: cell-based
Procedure, shortened: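 Dose-response in Hepa 1c1c7 cells, run for substances with induction ratio >2 at 50 μM. QR1 activity measured as menadiol-mediated, NADPH-dependent MTT reduction to formazan, normalised to crystal violet protein content. CD is the concentration that doubles specific activity relative to DMSO control.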

[12] = Inhibition of TNF-alpha-induced NFkappaB activation in human HEK293 cells after 6 hrs by luciferase assay; format: cell-based; conditions: HEK293, 6 h; procedure, shortened: as §2
[13] = tested on: MCF7; experiment: Antiproliferative activity against human MCF7 cells after 72 hrs by SRB assay; format: functional, cell-based; conditions: MCF7, 72 h
Procedure, shortened: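 MCF7 cells, 1 × 10^4 per well, plated directly onto compounds and incubated 72 h at 37°C, 5% CO2. Fixed with 10% TCA, stained with 0.4% SRB in 1% acetic acid. Bound dye dissolved in 10 mM Tris pH 10.0, absorbance read at 515 nm. Survival expressed relative to DMSO-treated controls.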

Row | Structure (SMILES) | inhibition at 50 µM [1] | inhibition [2] | Survival [3] | inhibition [4] | Survival [5] | Survival [6] | viability at 50 µM [7] | Ratio [8] | IC50 [9] | IC50 [10] | CD [11] | IC50 [12] | IC50 [13]
1 | O=C(O)[C@@H]1Cc2c([nH]c3ccccc23)CN1Cc1ccc(O)cc1 | 57.9% | 16% | 102% | 55% | 90.3% | 88.3% | 85.2% | 1.7 | 10.5 µM |  |  |  | 
2 | COC(=O)[C@H]1Cc2c([nH]c3ccccc23)CN1S(C)(=O)=O | 40.2% | 12.9% | 158% | 42.2% | 79.9% | 86.3% | 90.9% | 1.6 | 68.1 µM |  |  |  | 
3 | COC(=O)[C@@H]1Cc2c([nH]c3ccccc23)CN1Cc1ccc(O)cc1 | 46.1% | 62.1% | 96% | 47.8% | 75.5% | 91.7% | 94.7% | 1.3 | 57.4 µM | 38.8 µM |  |  | 
4 | COC(=O)[C@@H]1Cc2c([nH]c3ccccc23)CN1CC1CC1 | 47.7% | 23.5% | 152% | 54.1% | 99.8% | 68.6% | 85.6% | 2.2 | 58.6 µM |  | 34 µM |  | 
5 | COC(=O)[C@@H]1Cc2c([nH]c3ccccc23)CN1C(=O)NC(C)C | 54% | 37.8% | 117% | 69% | 94.3% | 61.2% | 71% | 2.9 | 47.3 µM |  | 6.4 µM | 26.5 µM | 
6 | COC(=O)[C@@H]1Cc2c([nH]c3ccccc23)CN1C(=O)NC12CC3CC(CC(C3)C1)C2 | 30.3% | 64.1% | 139% | 60.7% | 66.7% | 78.1% | 37.6% | 0.9 |  | 13.4 µM |  | 10.2 µM | 36.9 µM
7 | COC(=O)[C@H]1Cc2c([nH]c3ccccc23)CN1C(=O)NCCc1ccccc1 | 24.6% | 66.2% | 108% | 81.7% | 66.1% | 51.7% | 4.3% | 1.5 |  | 11 µM |  | 13.3 µM | 27.7 µM
8 | C=CCOC(=O)N1Cc2[nH]c3ccccc3c2C[C@H]1C(=O)OC | 54.6% | 8.5% | 191% | 33.3% | 94.2% | 83.4% | 70.4% | 1.9 | 44.8 µM |  |  |  | 
9 | COC(=O)[C@@H]1Cc2c([nH]c3ccccc23)CN1C(=O)NCCc1ccccc1 | 31.8% | 48.2% | 94.6% | 87.7% | 68.9% | 59.6% | 1.3% | 0.5 |  |  |  | 16.9 µM | 25.4 µM
10 | CCCCCNC(=O)N1Cc2[nH]c3ccccc3c2C[C@H]1C(=O)OC | -0.04% | 8.7% | 110% | 35.5% | 94.9% | 7.8% | 40.3% | 4.9 |  |  | 3.8 µM |  | 38.4 µM
